Key:
[1] = molecular target: Human immunodeficiency virus type 1 protease (Human immunodeficiency virus 1, UniProt Q72874); test: Inhibitory activity against HIV-1 protease
Method in brief: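 Recombinant HIV-1 protease refolded from E. coli inclusion bodies; substrate GSP (H-Val-Ser-Gln-Asn-Tyr-Pro-Ile-Val-OH) at 2.5 mM. Run at 30 °C in 100 mM sodium acetate pH 5.5 with 10% glycerol, 5% ethylene glycol, 0.1% Nonidet P-40. Inhibitor added before enzyme, five to seven concentrations. Stopped at 30 min with TFA, products by HPLC; Ki from Dixon plots.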

[2] = The compound was tested for its antiviral activity against vaccinia virus in CV-1 monkey cells at 10 uM; type: functional; conditions: Cercopithecidae

Compound | Ki [1] [nM] | inhibition at 10 µM [2] [%]
CC[C@H](C)[C@H](NC(=O)[C@H](C(C)C)[C@@H](O)[C@H](O)[C@H](CC(C)C)NC(=O)[C@H](Cc1c[nH]cn1)NC(=O)[C@@H](Cc1ccccc1)NC(=O)OC(C)(C)C)C(=O)NCc1ccccn1 | 28 | –
CC[C@H](C)[C@H](NC(=O)[C@H](C(C)C)[C@@H](O)[C@H](O)[C@H](CC(C)C)NC(=O)[C@H](Cc1c[nH]cn1)NC(=O)COc1cccc2ccccc12)C(=O)NCc1ccccn1 | 5 | –
CC[C@H](C)[C@H](NC(=O)[C@@H](Cc1ccccc1)[C@@H](O)[C@H](O)[C@H](Cc1ccccc1)NC(=O)[C@H](Cc1c[nH]cn1)NC(=O)COc1cccc2ccccc12)C(=O)NCc1ccccn1 | 12 | –
CC[C@H](C)[C@H](NC(=O)[C@@H](CC(C)C)[C@@H](O)[C@H](O)[C@H](CC(C)C)NC(=O)[C@H](Cc1c[nH]cn1)NC(=O)COc1cccc2ccccc12)C(=O)NCc1ccccn1 | 220 | –
CC[C@H](C)[C@H](NC(=O)[C@H](C(C)C)[C@@H](O)[C@H](O)[C@H](CC1CCCCC1)NC(=O)CC1CCCCC1)C(=O)NCc1ccccn1 | 22 | 80
CC[C@H](C)[C@H](NC(=O)[C@H](CC(C)C)[C@@H](O)[C@H](O)[C@H](CC1CCCCC1)NC(=O)[C@H](Cc1c[nH]cn1)NC(=O)COc1cccc2ccccc12)C(=O)NCc1ccccn1 | 5 | –
CC[C@H](C)[C@H](NC(=O)[C@H](CC(C)C)[C@@H](O)[C@H](O)[C@H](CC(C)C)NC(=O)[C@H](Cc1c[nH]cn1)NC(=O)COc1cccc2ccccc12)C(=O)NCc1ccccn1 | 7 | –
CC[C@H](C)[C@H](NC(=O)[C@H](C(C)C)[C@@H](O)[C@H](O)[C@H](CC1CCCCC1)NC(=O)[C@H](Cc1c[nH]cn1)NC(=O)CN)C(=O)NCc1ccccn1 | 11 | 0
CC[C@H](C)[C@H](NC(=O)[C@H](C(C)C)[C@@H](O)[C@H](O)[C@H](CC1CCCCC1)NC(=O)[C@H](Cc1c[nH]cn1)NC(=O)COc1cccc2ccccc12)C(=O)NCc1ccccn1 | < 1 | –
CC[C@H](C)[C@H](NC(=O)[C@H](C(C)C)[C@@H](O)[C@H](O)[C@H](CC1CCCCC1)NC(=O)[C@H](Cc1c[nH]cn1)NC(=O)CO)C(=O)NCc1ccccn1 | 4 | 0
CC[C@H](C)[C@H](NC(=O)[C@H](C(C)C)[C@H](O)[C@H](O)[C@H](CC(C)C)NC(=O)[C@H](Cc1c[nH]cn1)NC(=O)[C@@H](Cc1ccccc1)NC(=O)OC(C)(C)C)C(=O)NCc1ccccn1 | 500 | –
CC[C@H](C)[C@H](NC(=O)[C@H](C(C)C)[C@@H](O)[C@H](O)[C@H](CC(C)C)NC(=O)[C@H](Cc1c[nH]cn1)NC(=O)COc1ccccc1)C(=O)NCc1ccccn1 | 5 | –
CC[C@H](C)[C@H](NC(=O)[C@H](C(C)C)[C@@H](O)[C@H](O)[C@H](CC1CCCCC1)NC(=O)[C@H](Cc1c[nH]cn1)NC(=O)COc1ccccc1)C(=O)NCc1ccccn1 | 2 | 100
CC[C@H](C)[C@H](NC(=O)[C@H](CC1CCCCC1)[C@@H](O)[C@H](O)[C@H](CC1CCCCC1)NC(=O)[C@H](Cc1c[nH]cn1)NC(=O)COc1cccc2ccccc12)C(=O)NCc1ccccn1 | 26 | –

Source: ChEMBL document CHEMBL1125602, “Inhibitors of the protease from human immunodeficiency virus: design and modeling of a compound containing a dihydroxyethylene isostere insert with high binding affinity and effective antiviral activity” (J Med Chem, 1991)
